Hits are enriched below; roughly 1.2% of the tested compounds scored in any of these assays.
procasp3 activ = activators of human procaspase-3 D3A mutant, primary screen, biochemical, absorbance, PC-3 D3A mutant, single concentration | recombinant procaspase-3 D3A, Ac-DEVD-pNA absorbance 405 nm | 330,000 tested, 0.11% active | Caspase-3 (Homo sapiens), P42574 | AID 463141, 2010 | activation, % at 8.5 µM;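 active = activation above the mean of all tested compounds plus 3 SD, cut at about 21% in these data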;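 also: 0% = DMSO alone and 100% = DMSO wells spiked with extra 5 µM PC-3 D3A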
Target sequence (P42574 whole entry D9A/D28A/D175A): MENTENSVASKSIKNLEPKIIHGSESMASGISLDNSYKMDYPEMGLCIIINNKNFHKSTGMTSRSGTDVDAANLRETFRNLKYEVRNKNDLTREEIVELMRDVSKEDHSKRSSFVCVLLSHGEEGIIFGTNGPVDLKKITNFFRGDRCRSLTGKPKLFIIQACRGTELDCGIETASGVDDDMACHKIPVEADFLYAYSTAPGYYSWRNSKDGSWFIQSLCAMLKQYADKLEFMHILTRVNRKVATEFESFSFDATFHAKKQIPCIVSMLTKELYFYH
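System: Procaspase-3 D3A mutant. Medium: Zinc-free 300 mM NaCl, 50 mM HEPES, 0.01% Triton X-100. Schedule: 1 h preincubation plus 2 h reaction at 25 °C. Measured by: 405 nm absorbance of p-nitroaniline, reads at 0 and 120 min. Read-out: percent activation relative to control range.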
procasp7 counter = procaspase-7 activators, primary screen, counter-screen for procaspase-3 activator project, biochemical, absorbance, HTS, human; Caspase-7 (Homo sapiens), P55210; recombinant procaspase-7, Ac-DEVD-pNA absorbance 405 nm; D23A/D198A/D206A triple mutant, cannot self-cleave; scale: DMSO 0, 5 µM enzyme 100; activation, % at 8.5 µM; 330,000 tested, 0.093% active;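 active = percent activation above the screen-wide mean plus 3 SD, cut at about 25% in these data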
Target sequence (P55210 whole entry D23A/D198A/D206A): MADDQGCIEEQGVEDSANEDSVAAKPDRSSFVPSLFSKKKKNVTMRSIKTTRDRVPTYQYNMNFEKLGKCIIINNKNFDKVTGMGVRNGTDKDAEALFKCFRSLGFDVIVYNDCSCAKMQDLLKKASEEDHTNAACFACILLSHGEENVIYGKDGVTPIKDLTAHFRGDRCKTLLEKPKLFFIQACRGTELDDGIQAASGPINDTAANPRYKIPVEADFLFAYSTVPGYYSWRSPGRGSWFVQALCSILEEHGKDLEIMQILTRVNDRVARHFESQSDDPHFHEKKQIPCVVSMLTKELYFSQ
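System: Procaspase-7 triple mutant (PC-7 D3A); measure: % activation from two-timepoint absorbance difference, scaled to controls; times: 1 h compound preincubation, 2 h substrate cleavage, 25 °C; also added: Ac-DEVD-pNA substrate, 400 µM as added; measured by: Epi-absorbance of released pNA at 405 nm, two timepoints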
MsrA act = bovine MsrA enzyme activators, primary screen, biochemical, absorbance, HTS; Methionine sulfoxide reductase A (Bos taurus); purified bovine MsrA, absorbance read-out; activation, % at 10.6 µM; 360,000 tested, 0.3% active; in the data active = activation above about 7.5%;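 also: 0% = vehicle and 100% = reference activator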
MsrA inhibitor = bovine MsrA enzyme inhibitors, primary screen, biochemical, absorbance, HTS; Methionine sulfoxide reductase A (Bos taurus); purified bovine MsrA, absorbance read-out; inhibition, % at 15.5 µM; 360,000 tested, 0.75% active; AID 651718, 2012;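 also: 0% = vehicle wells with enzyme and 100% = reference inhibitor wells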
PC3 D3A act = procaspase-3 activators, counter-screen for dual procaspase-3/7 activator project, biochemical, absorbance, PC-3 D3A mutant, human. recombinant PC-3 D3A, Ac-DEVD-pNA absorbance 405 nm; aspartates 9, 28, 175 changed to alanine; 100% = enzyme control. shares compounds with procasp7 counter. 290 tested, under 10 active. AID 493114, 2011. activation, % at 8.5 µM;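 active = mean percent activation across triplicates above a set limit taken from the earlier primary procaspase-3 screen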;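 also: 0% = DMSO wells and 100% = DMSO wells with 5 µM added PC-3 D3A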
Procasp7 act = activation of procaspase-7 enzyme – biochemical, absorbance, human, dual procaspase-3/-7 activator project, confirmation; shares compounds with procasp7 counter; recombinant procaspase-7, Ac-DEVD-pNA absorbance 405 nm; D23A/D198A/D206A mutant that cannot self-cleave; activation, % at 8.5 µM; 290 tested, under 10 active;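 active = mean activation above a set limit carried over from the earlier primary screen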;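 also: 0% = DMSO only and 100% = DMSO with added 5 µM PC-7 enzyme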
MsrA act confirm = bovine MsrA activators, retest, confirmation, biochemical, absorbance, HTS; 1,000 tested, 12% active; shares compounds with MsrA act; activation, % at 10.6 µM; purified bovine MsrA, absorbance read-out; AID 602270, 2012; in the data active = activation above about 4%;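 also: enzyme coupled to thioredoxin and thioredoxin reductase with NADPH; 0% = vehicle wells and 100% = reference activator wells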
MsrA conf = bovine MsrA inhibitors, retest, confirmation, biochemical, absorbance, HTS | shares compounds with MsrA inhibitor | purified bovine MsrA, absorbance read-out | inhibition, % at 15.5 µM | 2,300 tested, 41% active | AID 651822, 2012;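 also: coupled to thioredoxin reductase with NADPH and selenocystamine and DMSO as substrate; 0% = vehicle only and 100% = full effect of reference inhibitor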
The depositor's hits bear a star; nt = no result shown. Rule as the data show it, unless noted: active = inhibition above about 4.5%; inactive = the rest.

SMILES	procasp3 activ	procasp7 counter	MsrA act	MsrA inhibitor	MsrA act confirm	others
COc1ccc(/C=N/NC(=O)CCC(=O)Nc2ccc(F)cc2)c(OC)c1	1.2	2.4	-9.9	3.9	nt
CC1(C)CC(=O)c2sc(N3CCCCC3)nc2C1	4.5	3.4	-8.0	4.3	nt
S=c1nccc(-c2ccc(Cl)cc2)[nH]1	-5.7	-3.9	8.3*	1.1	3.7
CC1OC2CC(=O)OC2C2=C1C(=O)c1c(O)cccc1C2=O (stereo not given)	nt	nt	17.1*	8.5*	11.5*	MsrA conf=6.8*
COc1ccc(C)cc1S(=O)(=O)Nc1cccc(C)c1	-2.6	-7.3	-0.2	-0.4	nt
Clc1cc(Br)ccc1OCCN1CCOCC1	-3.2	8.2	-8.6	-1.0	nt
CC(=O)N1CCC(C(=O)N2c3ccccc3N=C(c3ccc4c(c3)OCO4)C2C(=O)Nc2c(C)cccc2C)CC1 (stereo not given)	nt	nt	nt	2.7	nt
Cc1cc(C)n(CCc2nc(-c3ccc(C(C)(C)C)cc3)cs2)n1	-3.4	-5.3	9.3*	0.4	-3.9
Cn1cc(CCOCc2ccccn2)c2ccccc21	nt	nt	nt	-0.7	nt
COc1cccc(CNC(=O)[C@H]2CCCN2C(=O)[C@H]2CCCN2C(=O)c2cccc(Cl)c2)c1	nt	nt	nt	0.4	nt
CC1CCN(c2ncnc3c2cnn3-c2ccccc2)CC1	9.8	6.2	-6.0	0.7	nt
COc1cc(OC)c(CN2CCCCCCC2)cc1Br	0.9	-5.7	12.1*	-0.3	-2.5
COC(=O)CCN(Cc1ccc(OC)cc1OC)S(=O)(=O)c1ccccc1Br	nt	nt	nt	-0.3	nt
COC(=O)c1ccc(C(C(=O)NC2CCCCC2)N(C(=O)Cc2cccs2)C2CC2)cc1 (stereo not given)	-4.5	8.9	7.9*	0.4	-1.4
CCn1c(=O)cc(OCC(=O)NCCCN2CCC(C)CC2)c2ccccc21	6.4	7.5	-0.2	-1.4	nt
OC1CCN(c2cc(-c3ccccc3)nc3cc(-c4ccc(F)cc4)nn23)CC1	12.5	-10.9	-2.0	0.9	nt
COc1ccc2c(c1OC)C(=O)OC2CC(=O)c1ccc(N(C)C)cc1 (stereo not given)	44.1*	41.3*	-3.1	4.7*	nt	PC3 D3A act=40.9*;Procasp7 act=29.7*;MsrA conf=4.6*
CCOC(=O)c1ccc2nc(NC(=O)c3ccco3)sc2c1	24.2*	30.3*	-5.4	0.7	nt	PC3 D3A act=-29.4;Procasp7 act=-36.4
C[C@@H]1C(c2cccc(Cl)c2)=NN(c2ccccc2)[C@H]1C(=O)N1CCOC1=O	6.9	30.3*	-0.3	2.6	nt	PC3 D3A act=-30.1;Procasp7 act=-36.5
CCOC(=O)C1=CCN(S(=O)(=O)c2ccc(Br)cc2)C1c1ccc(Br)cc1 (stereo not given)	nt	nt	nt	0.1	nt
NC(=O)c1ncn([C@@H]2O[C@H](C(=O)N[C@H](Cc3c[nH]c4ccccc34)C(=O)N3CCN(C(=O)C4CC4)CC3)[C@@H](O)[C@H]2O)n1	nt	nt	nt	3.6	nt
c1ccc(N2CCOCCOCCOCCOCC2)cc1	-3.6	6.2	-1.1	-0.5	nt
C=CCN1[C@@H](C)[C@H](c2ccccc2)Oc2cccc(N3CCCC3)c2S1(=O)=O	nt	nt	nt	-0.5	nt
O=C(C=Cc1ccco1)c1cc(Cl)ccc1O	nt	nt	-4.5	0.7	nt
O=c1cc(N2CCC3(CC2)OCCO3)[nH]c(=O)n1C1CCCCC1	-5.8	-1.4	9.6*	-0.6	-2.3
SMILES	procasp3 activ	procasp7 counter	MsrA act	MsrA inhibitor	MsrA act confirm	others
O=C(OCc1nnc(-c2ccccc2)o1)c1ccc([N+](=O)[O-])s1	6.8	6.0	18.0*	9.3*	24.1*	MsrA conf=7.2*
CCOC(=O)/C(C#N)=C/Nc1cc(OC)ccc1OC	94.9*	86.6*	-1.8	2.6	nt	PC3 D3A act=9.1;Procasp7 act=5.6
Cc1ccccc1/C=N/NC(=O)c1cccnc1	-9.4	3.2	-8.2	-0.1	nt
O=S(=O)(Nc1cc(Sc2ncn[nH]2)c(O)c2ccccc12)c1ccccc1	nt	nt	13.9*	63.4*	1.0	MsrA conf=-0.4
COc1ccc(N(CC(=O)NCc2ccc(C)cc2)S(=O)(=O)c2c(C)nn(C)c2C)cc1	3.3	4.6	9.7*	-1.4	-1.6
COCc1[nH]nc2c1C(c1ccc(C)cc1)N(Cc1ccccc1)C2=O (stereo not given)	nt	nt	nt	0.5	nt
COc1ccc(C(=O)N(C)[C@H]2C[C@H]3c4[nH]c5c(-c6ccccc6)cccc5c4CCN3C(=O)[C@H]2[C@H](C)O)cc1	nt	nt	nt	-0.6	nt
O=C(Nc1ccccc1Br)C1CCCN1S(=O)(=O)c1cccc2nsnc12 (stereo not given)	-2.0	2.2	14.5*	1.8	-0.1
O=[N+]([O-])c1ccc(-[n+]2nc(-c3ccccc3)nn2-c2ccccc2)cc1	-0.6	6.3	7.8*	25.5*	4.8*	MsrA conf=24.6*
CC(C)CC(NC(=O)OCc1ccccc1)C(=O)NCC(=O)NCC(=O)OCc1ccccc1 (stereo not given)	nt	nt	nt	-0.5	nt
C[C@H]1CN(S(=O)(=O)C(C)(C)C)[C@H](CCO)/C1=C\CCO	nt	nt	nt	1.2	nt
CCN(CC)S(=O)(=O)c1cc(NC(=O)COC(=O)CCC(=O)c2cccs2)ccc1C	0.8	-2.8	8.4*	1.6	-0.4
O=C(Cn1ncc2c1-c1ccccc1OC2)N(Cc1ccco1)C1CCCCC1	3.2	-4.6	7.7*	-0.9	-0.6
O=C(NCCc1ccccc1Cl)[C@@H]1CCCN1C(=O)[C@@H](NC(=O)N1CCOCC1)c1ccccc1	nt	nt	nt	0.5	nt
Cc1ccc(NS(=O)(=O)c2ccc3c(c2)C(=O)c2ccccc2C3=O)c(C)c1	-16.0	8.4	12.3*	10.1*	5.8*	MsrA conf=32.2*
COc1ccc(-c2noc(CSc3nnc(-c4ccncc4)n3-c3ccc(F)cc3)n2)cc1OC	3.6	5.5	17.9*	1.6	-0.4
O=C1c2ccccc2S(=O)(=O)c2cc(C(=O)N(c3ccccn3)c3ccccn3)ccc21	2.1	8.4	8.0*	-1.1	2.9
Nc1nc2c(ncn2[C@@H]2O[C@H](C(=O)N[C@@H](Cc3ccccc3)C(=O)NCC3CCCCC3)[C@@H](O)[C@H]2O)c(=O)[nH]1	nt	nt	nt	0.3	nt
COC(=O)C[C@@H]1C[C@H]2c3cc(NC(=O)Nc4ccccc4F)ccc3O[C@H]2[C@@H](CO)O1	nt	nt	nt	0.1	nt
Cc1nc2scc(-c3cccs3)c2c(=O)n1-n1cccc1	5.5	15.1	1.1	15.2*	nt	MsrA conf=10.5*

High-throughput results (PubChem)
